Measured values taken from publication PMC10835759 (RSC Advances, 2024).

Legend:
[1] = target: rat intestinal isomaltase (Rattus norvegicus, UniProt P23739); experiment: Inhibitory effects on rat intestinal α-glucosidases: isomaltase; assay type: biochemical; conditions: at 100 μg mL^−1 (26a: 297 μM, 26b: 271 μM, 26c and 27c: 341 μM, 28a: 326 μM, 28b: 296 μM, 28c: 380 μM)
rat α-glucosidase = experiment: Glycosidase inhibitory activity, enzymes from rat small intestines; assay type: biochemical; conditions: rat small intestinal enzymes, at 100 μg mL^−1
Procedure, shortened: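 Enzyme source: brush border membrane vesicles prepared from rat small intestine and suspended in 0.1 M maleate buffer, pH 6.0. Test compound in DMSO, diluted in maleate buffer to 10% DMSO (2.5% final). Substrate solutions in maleate buffer: maltose 74 mM, sucrose 74 mM, 7.4 mM for isomaltase. Mixture incubated at 37 °C for 30 min and stopped by boiling for 2 min. Glucose measured by the glucose-oxidase method.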

rat intestinal sucrase = rat intestinal sucrase (Rattus norvegicus, UniProt P23739); experiment: Inhibitory effects on rat intestinal α-glucosidases: sucrase; assay type: biochemical; conditions: for IC50: IC50 Sucrase, rat small intestinal brush border membrane vesicles, sucrose 74 mM, pH 6.0, 37 °C, 30 min; for inhibition (%) Sucrase: at 100 μg mL^−1 (26a: 297 μM, 26b: 271 μM, 26c and 27c: 341 μM, 28a: 326 μM, 28b: 296 μM, 28c: 380 μM)
yeast glucosidase = conditions: read-out: Ki, inhibitory activity against yeast glucosidase; cited from earlier work

Chain of rat intestinal sucrase (P23739 whole entry): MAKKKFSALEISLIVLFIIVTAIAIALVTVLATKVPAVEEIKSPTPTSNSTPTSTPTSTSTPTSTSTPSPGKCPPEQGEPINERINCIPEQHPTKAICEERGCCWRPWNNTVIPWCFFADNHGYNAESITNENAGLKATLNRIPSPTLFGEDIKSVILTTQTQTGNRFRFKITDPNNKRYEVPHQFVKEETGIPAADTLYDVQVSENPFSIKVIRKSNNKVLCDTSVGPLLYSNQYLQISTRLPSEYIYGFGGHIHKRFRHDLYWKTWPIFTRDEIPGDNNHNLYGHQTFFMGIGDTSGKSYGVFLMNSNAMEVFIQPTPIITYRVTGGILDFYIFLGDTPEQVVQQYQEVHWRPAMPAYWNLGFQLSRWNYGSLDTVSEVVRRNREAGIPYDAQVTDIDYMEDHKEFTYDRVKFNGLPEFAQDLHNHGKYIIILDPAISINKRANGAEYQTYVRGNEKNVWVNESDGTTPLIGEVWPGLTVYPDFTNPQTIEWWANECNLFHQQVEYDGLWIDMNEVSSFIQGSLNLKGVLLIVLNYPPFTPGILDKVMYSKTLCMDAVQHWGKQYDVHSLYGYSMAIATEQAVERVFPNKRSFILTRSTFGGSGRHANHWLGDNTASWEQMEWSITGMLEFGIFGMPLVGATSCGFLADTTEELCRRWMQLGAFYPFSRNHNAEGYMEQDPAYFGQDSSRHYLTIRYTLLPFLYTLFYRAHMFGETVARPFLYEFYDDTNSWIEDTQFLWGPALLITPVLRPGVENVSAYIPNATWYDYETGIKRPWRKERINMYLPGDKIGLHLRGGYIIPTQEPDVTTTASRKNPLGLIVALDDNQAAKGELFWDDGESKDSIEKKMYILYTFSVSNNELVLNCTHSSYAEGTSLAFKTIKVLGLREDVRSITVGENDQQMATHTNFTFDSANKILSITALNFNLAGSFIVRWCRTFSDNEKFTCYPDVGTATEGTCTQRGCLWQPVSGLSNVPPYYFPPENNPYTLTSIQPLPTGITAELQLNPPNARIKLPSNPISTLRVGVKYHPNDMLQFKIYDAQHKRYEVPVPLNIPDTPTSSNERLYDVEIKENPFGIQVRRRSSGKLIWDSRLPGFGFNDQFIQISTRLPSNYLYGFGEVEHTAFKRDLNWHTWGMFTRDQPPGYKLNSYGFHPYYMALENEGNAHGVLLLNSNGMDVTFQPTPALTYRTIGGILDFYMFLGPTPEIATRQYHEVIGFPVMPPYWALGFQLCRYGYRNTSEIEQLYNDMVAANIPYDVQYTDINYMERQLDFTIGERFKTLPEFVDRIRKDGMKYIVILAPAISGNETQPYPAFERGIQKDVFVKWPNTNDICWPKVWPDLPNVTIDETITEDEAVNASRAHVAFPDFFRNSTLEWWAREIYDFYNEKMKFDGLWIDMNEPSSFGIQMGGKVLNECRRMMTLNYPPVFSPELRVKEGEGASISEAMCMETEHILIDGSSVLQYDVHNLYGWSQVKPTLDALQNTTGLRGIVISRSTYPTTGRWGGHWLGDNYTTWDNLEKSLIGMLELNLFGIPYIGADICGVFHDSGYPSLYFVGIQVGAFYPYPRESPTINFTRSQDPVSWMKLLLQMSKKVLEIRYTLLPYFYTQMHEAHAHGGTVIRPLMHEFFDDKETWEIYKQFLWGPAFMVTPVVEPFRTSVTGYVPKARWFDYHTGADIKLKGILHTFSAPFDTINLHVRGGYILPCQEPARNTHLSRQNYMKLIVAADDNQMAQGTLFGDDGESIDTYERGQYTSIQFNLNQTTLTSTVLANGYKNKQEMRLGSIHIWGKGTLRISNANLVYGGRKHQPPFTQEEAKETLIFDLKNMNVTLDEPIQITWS
Chain of rat intestinal isomaltase (P23739 whole entry): as above

| Compound | inhibition (%) Isomaltase [1] | inhibitory activity against maltase, sucrase and isomaltase (in words) (rat α-glucosidase) | IC50 (rat intestinal sucrase) | inhibition (%) Sucrase (rat intestinal sucrase) | Ki (yeast glucosidase) |
| --- | --- | --- | --- | --- | --- |
| OCC[S+](CCO)C[C@@H](O)[C@@H](O)CO.[Cl-] [Compound 28c, Di(2-hydroxyethyl) [(2S,3S)-2,3,4-trihydroxybutyl] sulfonium chloride] | −0.9% | lost considerable activity | > 380 µM | 2.6% | – |
| [O-][C@@H](CO)[C@H](O)C[S@+]1C[C@@H](O)[C@H](O)[C@H]1CO [Neosalacinol (4), neosalacinol, reference compound] | – | effectively inhibited | 1.4 µM | – | – |
| OCC[S+](C[C@@H](O)CO)C[C@@H](O)[C@@H](O)CO.[Cl-] (stereo partly drawn) [Compound 27c, [(S)-2,3-Dihydroxypropyl] (2-hydroxyethyl) ((2S,3S)-2,3,4-trihydroxybutyl) sulfonium chloride] | −2.3% | negligible | > 341 µM | 4.4% | – |
| OCC[S+](C[C@@H](O)[C@@H](O)CO)C(CO)CO.[Cl-] (single isomer, unassigned) [Compound 26c] | 5.9% | hardly inhibited | > 341 µM | 3.2% | – |
| O=S(=O)([O-])O[C@@H](CO)[C@H](O)C[S@+]1C[C@@H](O)[C@H](O)[C@H]1CO [Salacinol (1), salacinol, reference compound] | – | effectively inhibited | – | – | 14 µM |
